{"data": "Measured values of several laboratories", "target": "Activin receptor type-1B (ACVR1B, Homo sapiens, UniProt P36896)", "Residues used in one study (P36896 24-505)": "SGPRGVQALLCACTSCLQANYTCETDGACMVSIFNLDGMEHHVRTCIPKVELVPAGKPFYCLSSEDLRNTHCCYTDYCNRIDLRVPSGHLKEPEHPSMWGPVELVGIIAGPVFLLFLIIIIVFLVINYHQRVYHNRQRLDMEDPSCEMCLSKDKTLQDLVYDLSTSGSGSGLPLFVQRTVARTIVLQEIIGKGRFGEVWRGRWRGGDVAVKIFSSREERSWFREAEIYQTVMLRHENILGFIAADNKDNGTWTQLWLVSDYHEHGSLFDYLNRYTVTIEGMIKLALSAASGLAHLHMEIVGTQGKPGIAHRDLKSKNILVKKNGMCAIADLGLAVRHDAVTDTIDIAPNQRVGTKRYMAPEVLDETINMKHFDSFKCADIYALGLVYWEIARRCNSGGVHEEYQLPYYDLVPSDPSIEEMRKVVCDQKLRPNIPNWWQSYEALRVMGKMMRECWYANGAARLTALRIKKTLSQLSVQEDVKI", "note": "Protocols differ between the studies behind these lines."}
{"SMILES": "Nc1ncc(-c2nc(N3CCOCC3)nc(N3CCOCC3)n2)c(C(F)F)n1", "effect on": "binding", "technique": "competition with immobilised ligand", "concentration": "10 µM", "measurement": "remaining binding", "result": "94%"}
{"SMILES": "Cn1cc(-c2cccc(N3CCc4c(sc5c4CC(C)(C)C5)C3=O)c2CO)cc(Nc2ccncn2)c1=O", "effect on": "enzyme activity", "action": "inhibitor", "concentration": "1 µM", "measurement": "inhibition", "result": "-5%"}
{"SMILES": "Cc1nn(C)cc1-c1nc2c(N3CCN(Cc4ccc(Cl)cc4)CC3)c(Cl)cnc2[nH]1", "effect on": "binding", "technique": "competition with immobilised ligand", "concentration": "1 µM", "measurement": "remaining binding", "result": "68%"}
{"SMILES": "O=c1[nH]c2ccccc2n1C1CCN(Cc2ccc(-c3[nH]c4cc5ncnc5cc4nc3-c3ccccc3)cc2)CC1", "effect on": "cell-free assay", "concentration": "0.5 µM", "measurement": "remaining signal", "result": "111%"}
{"SMILES": "C#Cc1n[nH]c2c(-c3cn([C@@H](C)c4ccccc4)c(=O)[nH]c3=O)cc(F)cc12", "effect on": "enzyme activity", "action": "inhibitor", "concentration": "0.1 µM", "measurement": "inhibition", "result": "-3.3%"}
{"SMILES": "COc1ncccc1-c1cnn2ccc(N3CCN(C(=O)OC(C)C)CC3)nc12", "effect on": "binding", "technique": "competition with immobilised ligand", "concentration": "1 µM", "measurement": "remaining binding", "result": "93%"}
{"SMILES": "COc1cc(Nc2ncc(F)c(Nc3ccc4c(n3)NC(=O)C(C)(C)O4)n2)cc(OC)c1OC", "effect on": "binding", "technique": "competition with immobilised ligand", "concentration": "10 µM", "measurement": "inhibition", "result": "55%"}
{"SMILES": "CC(C)(C)c1cc(C=C(C#N)C#N)cc(Br)c1O", "effect on": "enzyme activity", "action": "inhibitor", "concentration": "0.5 µM", "measurement": "remaining activity", "result": "108%"}
{"SMILES": "Cn1cncc1[C@](O)(COc1ccc(C#N)cc1-c1ccc(OC(F)(F)F)cc1)c1ccc(C#N)cc1", "effect on": "cell-free assay", "technique": "competition with immobilised ligand", "concentration": "1 µM", "measurement": "remaining binding", "result": "87%"}
{"SMILES": "Cn1cc(-c2cc(F)cc(N3CCn4c(cc5c4CCCC5)C3=O)c2CO)cc(Nc2ccc(N3CCN(C4COC4)CC3)cn2)c1=O", "effect on": "enzyme activity", "action": "inhibitor", "concentration": "0.1 µM", "measurement": "inhibition", "result": "-1%"}
{"SMILES": "N#CC1(c2ccccn2)CCN(Cc2cc(C(=O)O)c(=O)n3ccccc23)CC1", "effect on": "cell-free assay", "technique": "competition with immobilised ligand", "concentration": "1 µM", "measurement": "remaining binding", "result": "94%"}
{"SMILES": "C#Cc1n[nH]c2c(-c3cn([C@@H](C)c4ccccn4)c(=O)[nH]c3=O)cc(F)cc12", "effect on": "enzyme activity", "action": "inhibitor", "concentration": "0.1 µM", "measurement": "inhibition", "result": "-3.4%"}
